≈ marks a conversion by molar mass, not a printed value.
Tests used:
[1] = Permeability across apical to basolateral side in human Caco2 cells; type: ADME, cell-based; conditions: Caco-2, read-out: permeability
Outline: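 Caco-2 monolayer permeability run with apical compartment at pH 6.0 and basolateral compartment at pH 7.4; reported in 10^-6 cm/s.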

[2] = Lipophilicity, log D of the compound at pH 7.4; type: physicochemical; conditions: buffer
[3] = Solubility of the compound in form of lyophilized, amorphous solid at pH 6.8 after 24 hrs by shake flask method; type: physicochemical; conditions: buffer
Outline: (§1)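 Lyophilized amorphous solids tested by 24 h shaking flask method; solubility given in µg/ml at pH 2 and at pH 6.8.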

[4] = Solubility of the compound in form of lyophilized, amorphous solid at pH 2 after 24 hrs by shake flask method; type: physicochemical; conditions: buffer; outline: as §1
[5] = test system: Hepatitis C virus; experiment: Antiviral activity against HCV genotype 1b infected in human HuH7 cells assessed as inhibition of viral RNA replication after 72 hrs by luciferase reporter gene assay; type: functional, organism-based, Hepacivirus hominis; conditions: Huh-7, 72 h
Outline: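 HCV genotype 1b subgenomic luciferase reporter replicon cells. EC50 taken from inhibition of replicon RNA replication, luciferase read-out, n ≥ 2; method as described in earlier work.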

[6] = test system: Hepatitis C virus; experiment: Antiviral activity against HCV genotype 1b expressing HCV genotype 5a NS5B infected in human HuH7-J cells assessed as inhibition of viral RNA replication after 72 hrs by poliovirus internal ribosomal entry site incorporating luciferase reporter gene assay; type: functional, organism-based, Hepacivirus hominis; conditions: Huh-7, 72 h
Outline: (§2)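 Surrogate assay using chimeric gt1b subgenomic replicons that carry the NS5B polymerase gene from gt2b, 3a, 4a or 5a. Luciferase reporter sits downstream of the poliovirus IRES. EC50 is derived from inhibition of replication read by luciferase.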

[7] = test system: Hepatitis C virus; experiment: Antiviral activity against HCV genotype 1a infected in human HuH7-J cells assessed as inhibition of viral RNA replication after 72 hrs by poliovirus internal ribosomal entry site incorporating luciferase reporter gene assay; type: functional, organism-based, Hepacivirus hominis; conditions: subtype 1a, Huh-7, 72 h
Outline: (§3)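 Subgenomic HCV replicons (gt1a or gt1b) carrying a luciferase reporter, with the poliovirus IRES placed upstream of luciferase. EC50 is derived from inhibition of HCV RNA replication read by luciferase signal.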

[8] = test system: Hepatitis C virus; experiment: Antiviral activity against HCV genotype 1b expressing HCV genotype 6a NS5B infected in human HuH7-J cells assessed as inhibition of viral RNA replication after 72 hrs by real-time PCR analysis; type: functional, organism-based, Hepacivirus hominis; conditions: Huh-7, 72 h
Outline: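 Surrogate assay using a chimeric gt1b subgenomic replicon carrying the gt6a NS5B polymerase gene. Replicon RNA is quantified by RT-PCR, and EC50 is derived from inhibition of HCV RNA replication.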

[9] = test system: Hepatitis C virus; experiment: Antiviral activity against HCV genotype 1b expressing HCV genotype 3a NS5B infected in human HuH7-J cells assessed as inhibition of viral RNA replication after 72 hrs by poliovirus internal ribosomal entry site incorporating luciferase reporter gene assay; type: functional, organism-based, Hepacivirus hominis; conditions: Huh-7, 72 h; outline: as §2
[10] = test system: Hepatitis C virus; experiment: Antiviral activity against HCV genotype 1b expressing HCV genotype 4a NS5B infected in human HuH7-J cells assessed as inhibition of viral RNA replication after 72 hrs by poliovirus internal ribosomal entry site incorporating luciferase reporter gene assay; type: functional, organism-based, Hepacivirus hominis; conditions: Huh-7, 72 h; outline: as §2
[11] = test system: Hepatitis C virus; experiment: Antiviral activity against HCV genotype 1b infected in human HuH7-J cells assessed as inhibition of viral RNA replication after 72 hrs by poliovirus internal ribosomal entry site incorporating luciferase reporter gene assay; type: functional, organism-based, Hepacivirus hominis; conditions: Huh-7, 72 h; outline: as §3
[12] = test system: Hepatitis C virus; experiment: Antiviral activity against HCV genotype 1b expressing HCV genotype 2b NS5B infected in human HuH7-J cells assessed as inhibition of viral RNA replication after 72 hrs by poliovirus internal ribosomal entry site incorporating luciferase reporter gene assay; type: functional, organism-based, Hepacivirus hominis; conditions: Huh-7, 72 h; outline: as §2

Q: What does the source list for Nc1ccc(-c2cccc(Oc3ccc4c(c3)c(=O)ncn4Cc3c(F)cc(F)cc3F)c2C(F)(F)F)cn1?
A: Papp A→B [1]: 4.1 ×10⁻⁶ cm/s; logD [2]: 3.9; solubility thermodynamic at 24 h [3]: < 0.1 µg/mL; solubility thermodynamic at 24 h [4]: 0.3 µg/mL (≈ 0.553 µM); EC50 [5]: 10 nM

Q: Which Papp A→B [1] does the source give for NC(=O)c1cccc(Oc2ccc3c(c2)c(=O)ncn3Cc2c(F)cc(F)cc2F)c1C(F)(F)F here?
A: 1.9 ×10⁻⁶ cm/s

Q: And the EC50 [5]?
A: 180 nM

Q: With O=c1ncn(Cc2c(F)cc(F)cc2F)c2ccc(Oc3cccc(-c4ccccn4)c3C(F)(F)F)cc12 as the molecule, how does the EC50 [5] read?
A: 310 nM

Q: For O=c1ncn(Cc2c(F)cc(F)cc2F)c2ccc(Oc3ccc(-c4nc5ncccc5o4)cc3)cc12, which EC50 [5] is on record?
A: 490 nM

Q: With O=c1ncn(Cc2c(F)cc(F)cc2F)c2ccc(Oc3ccc(-c4ccc5[nH]ccc5c4)cc3)cc12 as the molecule, how does the Papp A→B [1] read?
A: 3.5 ×10⁻⁶ cm/s

Q: And the logD [2]?
A: 4.4

Q: What about the solubility thermodynamic at 24 h [3] of the same molecule?
A: 0.18 µg/mL (≈ 0.362 µM)

Q: What about the solubility thermodynamic at 24 h [4] of the same molecule?
A: < 0.1 µg/mL

Q: What about the EC50 [5] of the same molecule?
A: 4.6 nM

Q: What does the source list for O=c1ncn(Cc2c(F)cc(F)cc2F)c2ccc(Oc3cccc(-c4ccc5[nH]ccc5c4)c3C(F)(F)F)cc12?
A: EC50 [6]: 1.3 nM; EC50 [7]: 0.12 nM; Papp A→B [1]: 10.5 ×10⁻⁶ cm/s; EC50 [8]: 11 nM; EC50 [9]: 80 nM; logD [2]: 5.1; EC50 [10]: 1.1 nM; solubility thermodynamic at 24 h [3]: < 0.1 µg/mL; solubility thermodynamic at 24 h [4]: < 0.1 µg/mL; EC50 [11]: 0.11 nM; EC50 [12]: 15 nM; EC50 [5]: 0.13 nM

Q: With O=c1ncn(Cc2c(F)cc(F)cc2F)c2ccc(Oc3cccc(-c4nc5ncccc5o4)c3C(F)(F)F)cc12 as the molecule, how does the Papp A→B [1] read?
A: 3 ×10⁻⁶ cm/s

Q: And the EC50 [5]?
A: 3.3 nM

Q: For O=c1ncn(Cc2c(F)cc(F)cc2F)c2ccc(Oc3cccc(-c4ccccc4)c3C(F)(F)F)cc12, which EC50 [5] is on record?
A: 450 nM

Q: With Cc1cc(-c2cccc(Oc3ccc4c(c3)c(=O)ncn4Cc3c(F)cc(F)cc3F)c2C(F)(F)F)cnc1N as the molecule, how does the Papp A→B [1] read?
A: 1.1 ×10⁻⁶ cm/s

Q: What about the logD [2] of the same molecule?
A: > 4.7

Q: What about the solubility thermodynamic at 24 h [3] of the same molecule?
A: < 0.1 µg/mL

Q: And the solubility thermodynamic at 24 h [4]?
A: 74 µg/mL (≈ 133 µM)

Q: And the EC50 [5]?
A: 6 nM

Q: With O=C(Nc1ccccn1)c1cccc(Oc2ccc3c(c2)c(=O)ncn3Cc2c(F)cc(F)cc2F)c1C(F)(F)F as the molecule, how does the Papp A→B [1] read?
A: 1.2 ×10⁻⁶ cm/s

Q: And the EC50 [5]?
A: 6.8 nM

Q: With O=c1ncn(Cc2c(F)cc(F)cc2F)c2ccc(Oc3ccccc3C(F)(F)F)cc12 as the molecule, how does the Papp A→B [1] read?
A: 9.2 ×10⁻⁶ cm/s

Q: With O=c1ncn(Cc2c(F)cc(F)cc2F)c2ccc(Oc3cccc(-c4ccc5cc[nH]c5c4)c3C(F)(F)F)cc12 as the molecule, how does the logD [2] read?
A: 5

Q: And the solubility thermodynamic at 24 h [3]?
A: < 0.1 µg/mL

Q: And the solubility thermodynamic at 24 h [4]?
A: < 0.1 µg/mL

Q: And the EC50 [5]?
A: 10 nM

Q: For O=C(Nc1cccnc1)c1cccc(Oc2ccc3c(c2)c(=O)ncn3Cc2c(F)cc(F)cc2F)c1C(F)(F)F, which Papp A→B [1] is on record?
A: 0.26 ×10⁻⁶ cm/s

Q: And the EC50 [5]?
A: 5.7 nM

Q: For Cc1ccc(-c2cccc(Oc3ccc4c(c3)c(=O)ncn4Cc3c(F)cc(F)cc3F)c2C(F)(F)F)cn1, which logD [2] is on record?
A: 4.2

Q: And the solubility thermodynamic at 24 h [3]?
A: < 0.1 µg/mL

Q: And the solubility thermodynamic at 24 h [4]?
A: 180 µg/mL (≈ 332 µM)

Q: And the EC50 [5]?
A: 55 nM

Q: What does the source list for O=C(Nc1ccccc1)c1cccc(Oc2ccc3c(c2)c(=O)ncn3Cc2c(F)cc(F)cc2F)c1C(F)(F)F?
A: Papp A→B [1]: 0.84 ×10⁻⁶ cm/s; EC50 [5]: 2.5 nM

Q: With O=c1ncn(Cc2c(F)cc(F)cc2F)c2ccc(Oc3cccc(-c4ccc5[nH]cnc5c4)c3C(F)(F)F)cc12 as the molecule, how does the Papp A→B [1] read?
A: 0.4 ×10⁻⁶ cm/s

Q: What about the logD [2] of the same molecule?
A: 4.7

Q: What about the solubility thermodynamic at 24 h [3] of the same molecule?
A: < 0.1 µg/mL

Q: And the solubility thermodynamic at 24 h [4]?
A: < 0.1 µg/mL

Q: And the EC50 [5]?
A: 0.6 nM

— ChEMBL document CHEMBL3120123, “Molecular dynamics simulations and structure-based rational design lead to allosteric HCV NS5B polymerase thumb pocket 2 inhibitor with picomolar cellular replicon potency” (J Med Chem, 2014)
